Most compounds without a hit are left out; they make up all but 2.5% or so of the library.
NR2E3 ag-1 – NR2E3 (human) agonism. 320,000 compounds, 0.12% hits. AID 2300. Q9Y5X4. GST-NR2E3/biotin-RetCOR TR-FRET, 1536-well. inhibition of corepressor binding, % at 4.78 µM;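 active means percent inhibition above the cutoff of mean plus 3 SD of all tested compounds, set per screening campaign, cut at about 20% in these data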
Target sequence (Q9Y5X4 whole entry, looked up): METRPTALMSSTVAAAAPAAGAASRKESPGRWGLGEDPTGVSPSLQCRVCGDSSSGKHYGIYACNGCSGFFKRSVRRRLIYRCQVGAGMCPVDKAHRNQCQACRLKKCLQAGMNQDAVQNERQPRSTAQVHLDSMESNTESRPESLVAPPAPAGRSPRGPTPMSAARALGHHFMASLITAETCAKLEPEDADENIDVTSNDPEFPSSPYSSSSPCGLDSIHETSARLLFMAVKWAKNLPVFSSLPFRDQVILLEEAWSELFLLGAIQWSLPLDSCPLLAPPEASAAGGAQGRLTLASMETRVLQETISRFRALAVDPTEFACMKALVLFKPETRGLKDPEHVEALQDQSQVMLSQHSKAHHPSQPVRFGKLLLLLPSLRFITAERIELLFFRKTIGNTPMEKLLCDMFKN
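System: GST-NR2E3 and biotin-RetCOR proteins; probe or stimulus: 7 nM biotin-RetCOR; doses: compound at 4.8 µM, single dose; schedule: Compound–protein incubation for 5 h at 4 °C; detection: time-resolved FRET; read-out: percent inhibition; controls: biotin wells as high control, 0.6% DMSO wells as low control; format: 1536-well plates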
NadD block – blocks S. aureus nicotinate mononucleotide adenylyltransferase | purified NadD enzyme, colorimetric absorbance read-out | inhibition, % at 20 µM | 360,000 compounds, 0.78% hits | AID 602399; in the data active means inhibition above about 26%
MsrA act – activates bovine MsrA enzyme; activation, % at 10.6 µM; purified bovine MsrA, absorbance read-out; 360,000 compounds, 0.3% hits; in the data active means activation above about 7.5%
NR2E3 ag-2 – agonists of human NR2E3 nuclear receptor; inhibition of corepressor binding, % at 3.98 µM; AID 602229; 360,000 compounds, 0.35% hits; CHO-S Gal4-NCOR/VP16-NR2E3 two-hybrid, luciferase;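 active means inhibition above the mean of all tested compounds plus 3 SD, cut at about 70% in these data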;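 further: higher means lower luciferase signal from less NR2E3 corepressor binding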
GalR3 antagonist – blocks the human galanin receptor 3; AID 651719; HEK293 GalR3-CNG cAMP membrane potential fluorescence; galR3 body fused to GalR1 C-terminus; O60755; inhibition, % at 3 µM; 360,000 compounds, 0.44% hits;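 active means inhibition above the screen-wide average plus 3 SD, cut at about 13% in these data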;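 further: forskolin and galanin both at EC90 stimulate the cells; cAMP rise reported by CNG channel membrane potential dye signal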
MsrA inhibitor – bovine MsrA inhibition; 360,000 compounds, 0.75% hits; purified bovine MsrA, absorbance read-out; inhibition, % at 15.5 µM; AID 651718; in the data active means inhibition above about 4.5%
MsrA act confirm – confirmation of bovine methionine sulfoxide reductase A activators. 1,000 compounds, 12% hits. purified bovine MsrA, absorbance read-out. activation, % at 10.6 µM. shares compounds with MsrA act; in the data active means activation above about 4%;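 further: enzyme coupled to thioredoxin and thioredoxin reductase with NADPH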
NR2E3 ag confirm – confirmation of human NR2E3 agonists; 2,300 compounds, 51% hits; CHO-S mammalian two-hybrid NR2E3-NCOR, luciferase luminescence; shares compounds with NR2E3 ag-2; inhibition, % at 3.98 µM;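 active means average inhibition above a cutoff equal to the mean inhibition of all tested compounds plus one SD, cut at about 70% in these data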
GAL4-VP16 luc – counter-screen for NR2E3 agonists: GAL4-VP16 reporter inhibitors | shares compounds with NR2E3 ag-2 | CHO-S GAL4-VP16 luciferase reporter, luminescence | inhibition, % at 3.98 µM | 2,300 compounds, 29% hits | AID 624379;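 active means mean inhibition above a cutoff equal to the average over all tested compounds plus one standard deviation, cut at about 70% in these data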;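 further: luciferase from a UAS reporter driven by GAL4-VP16 transactivation; higher means less reporter light so more repression of VP16 activity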
NadD inh conf – confirmation of Staphylococcus aureus NadD inhibitors; shares compounds with NadD block; purified S. aureus NadD, colorimetric enzyme assay; inhibition, % at 20 µM; 2,000 compounds, 13% hits; AID 624309; in the data active means inhibition mostly above about 42%, no sharp cut-off; inactive means mostly below about 42%
GalR3 conf – GalR3 (human) antagonism, confirmation. shares compounds with GalR3 antagonist. HEK293 GalR3 CNG cAMP biosensor, membrane potential fluorescence; galR3 fused to GalR1 carboxy tail; challenged with forskolin and galanin at EC90. inhibition, % at 3 µM. 1,600 compounds, 59% hits;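 active means inhibition above the primary screen's cutoff, the mean inhibition of all screened compounds plus 3 SD, cut at about 13% in these data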
HEK-CNG parental – parental cell agonism counter-screen for GalR3 antagonists; shares compounds with GalR3 antagonist; HEK293-CNG parental cells, cAMP membrane potential fluorescence; normalised: DMSO wells 0%, forskolin wells 100%; activation, % at 3 µM; 1,600 compounds, 10% hits; in the data active means activation above about 1.3%
Large screens that a line does not name were inactive (follow-up assays come after a bar, where shown).

COCC1CCN(C(=O)c2cc(COc3cccc4cnccc34)on2)CC1	NR2E3 ag-2 90 | NR2E3 ag confirm 72 | GAL4-VP16 luc inactive
CC(=O)Oc1c(Sc2ccccc2[N+](=O)[O-])c(C)nn1C(C)(C)C	none
CC(C)N1CCc2c(sc(NC(=O)c3ccc([N+](=O)[O-])o3)c2C(N)=O)C1	none | NR2E3 ag confirm 84 | GAL4-VP16 luc inactive
CCSc1nnc(CNC(=O)c2ccccc2F)n1-c1ccccc1OC	none
Cc1ccc(-c2cc3nc(C)cc(C)n3n2)cc1	none
CC(OC(=O)CCN=C1NS(=O)(=O)c2ccccc21)C(=O)NCc1ccccc1 (stereo unspecified)	none
O=C(NCc1ccccc1CN1CCCC1)c1cccc(N2CCCC2=O)c1	NR2E3 ag-2 77.6 | NR2E3 ag confirm inactive | GAL4-VP16 luc inactive
CC(C)n1c(=S)[nH]c2scc(-c3cccs3)c2c1=O	NadD block 29.6, MsrA act 8.0, GalR3 antagonist 13.2 | MsrA act confirm inactive | NadD inh conf 67.2 | GalR3 conf inactive | HEK-CNG parental inactive
CC1CCN(CCCNC(=O)c2cn(C)c3ccc(S(=O)(=O)N4CCCC4)cc3c2=O)CC1	MsrA act 7.9, GalR3 antagonist 14.7 | MsrA act confirm inactive | GalR3 conf inactive | HEK-CNG parental inactive
COC(=O)COc1cc(OCC(=O)OC)c2c(-c3ccccc3)cc(=O)oc2c1	none
Cc1cc(C(=O)NC2CCCCC2)c2cc(F)ccc2n1	none
COc1ccc(-c2csc(NC(=O)c3ccccc3NS(=O)(=O)c3ccc(F)c(F)c3)n2)cc1	MsrA act 14.5, NR2E3 ag-2 98.2, GalR3 antagonist 91.5 | MsrA act confirm inactive | NR2E3 ag confirm 100.7 | GAL4-VP16 luc 90.5 | GalR3 conf 106.1 | HEK-CNG parental inactive
CC1CCN(C(=O)c2[nH]cnc2C(=O)NCc2ccccc2)CC1	none (no result: GalR3 antagonist) | GalR3 conf inactive | HEK-CNG parental inactive
O=[N+]([O-])c1cc(C(F)(F)F)cc([N+](=O)[O-])c1NCCNC(=S)Nc1ccc(Cl)c(Cl)c1	none | NR2E3 ag confirm 98 | GAL4-VP16 luc inactive
Cc1nc2sccn2c1-c1csc(NCc2ccccc2)n1	none | NR2E3 ag confirm 86 | GAL4-VP16 luc 71
CCC(C)Nc1nc(-c2cccc(OC)c2O)nc2ccccc12 (stereo unspecified)	none
COCOc1ccc(/C=C/C(=O)c2c(OCOC)cc(OCOC)c(CC=C(C)C)c2O)cc1OCOC	none (no result: GalR3 antagonist, MsrA inhibitor)
Nc1[nH]c(C(=O)c2ccc(Br)cc2)c(-c2ccc(F)cc2)c1C(=O)NCCc1c[nH]c2ccccc12	none (no result: NR2E3 ag-1, NadD block, MsrA act, NR2E3 ag-2)
Cc1ccc(/C=N/NC(=O)C2COc3ccccc3O2)s1 (stereo unspecified)	none
COc1cccc2[nH]c3c(N4CCC(C(N)=O)CC4)ncnc3c12	none
Fc1ccc(C(CCCn2nnc(-c3cccnc3)n2)c2ccc(F)cc2)cc1	none | NR2E3 ag confirm inactive | GAL4-VP16 luc inactive
O=C(/C=C(\Nc1ccccc1)c1ccccc1)c1ccccc1	none (no result: NR2E3 ag-1, NadD block, MsrA act, NR2E3 ag-2)

Assay outcomes (PubChem)
